Experimental data as given in ChEMBL document CHEMBL4834404, “Template-Hopping Approach Leads to Potent, Selective, and Highly Soluble Bromo and Extraterminal Domain (BET) Second Bromodomain (BD2) Inhibitors” (J Med Chem, 2021).
≈ marks a conversion by molar mass, not a printed value.

Legend:
[1] = molecular target: T1, Bromodomain-containing protein 2 (Homo sapiens, UniProt P25440); test: Inhibition of 6His-Thr-BRD2 (1 to 473 residues) BD2 domain Y386A or Y113A mutant (unknown origin) incubated for 30 mins by TR-FRET assay
[2] = Solubility of compound by CLND assay; type: physicochemical
[3] = molecular target: T2, Bromodomain-containing protein 3 (Homo sapiens, UniProt Q15059); test: Inhibition of 6His-Thr-BRD3 (1 to 435 residues) BD1 domain (unknown origin) incubated for 30 mins by TR-FRET assay
Target sequence in this assay (Q15059 whole entry, the tested form may be a part): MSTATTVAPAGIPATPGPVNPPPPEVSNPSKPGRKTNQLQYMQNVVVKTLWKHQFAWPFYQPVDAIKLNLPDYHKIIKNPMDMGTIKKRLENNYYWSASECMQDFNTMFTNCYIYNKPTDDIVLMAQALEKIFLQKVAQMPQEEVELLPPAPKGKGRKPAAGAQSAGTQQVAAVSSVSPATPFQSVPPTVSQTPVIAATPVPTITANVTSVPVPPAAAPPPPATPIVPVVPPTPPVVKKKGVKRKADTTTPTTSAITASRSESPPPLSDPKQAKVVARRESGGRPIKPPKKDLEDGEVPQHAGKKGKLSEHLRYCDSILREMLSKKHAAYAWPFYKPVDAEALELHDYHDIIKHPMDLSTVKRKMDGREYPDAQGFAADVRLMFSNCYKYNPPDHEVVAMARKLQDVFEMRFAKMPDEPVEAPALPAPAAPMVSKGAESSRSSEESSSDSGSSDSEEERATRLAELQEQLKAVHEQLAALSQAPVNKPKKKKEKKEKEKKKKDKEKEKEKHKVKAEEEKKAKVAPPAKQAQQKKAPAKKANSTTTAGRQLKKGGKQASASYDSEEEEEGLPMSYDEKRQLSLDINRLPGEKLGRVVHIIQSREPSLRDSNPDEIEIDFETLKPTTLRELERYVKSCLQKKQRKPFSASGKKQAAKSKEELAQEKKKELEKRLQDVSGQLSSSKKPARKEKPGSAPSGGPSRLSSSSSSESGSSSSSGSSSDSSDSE

Blood = test: Inhibition of LPS-stimulated MCP-1 production in human whole blood incubated for 24 hrs by mesoscale assay; type: functional, tissue-based
How it was run: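 Sodium-heparinized human whole blood preincubated 30 min with compound (DMSO dilutions, 140× stocks) at 37 °C, 5% CO₂, then stimulated with Salmonella typhosa LPS (200 ng/mL final) for 24 h. PBS added, plates centrifuged, supernatant MCP-1 quantified by MesoScale Discovery immunoassay.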

[4] = Metabolic stability in human Hepatocyte assessed as intrinsic clearance at 0.5 uM incubated for 120 mins by LC-MS/MS analysis; type: ADME, tissue-based; details: hepatocytes, 2 h
[5] = Unbound clearance in Wistar Han rat at 1 mg/kg, iv measured upto 7 hrs by LC-MS/MS analysis; type: ADME, organism-based; details: in vivo
[6] = molecular target: T3, Bromodomain testis-specific protein (Homo sapiens, UniProt Q58F21); test: Inhibition of 6His-FLAG-Tev-BRDT (1 to 397 residues) BD2 domain Y309A or Y66A mutant (unknown origin) incubated for 30 mins by TR-FRET assay
[7] = Metabolic stability in rat Hepatocyte assessed as intrinsic clearance at 0.5 uM incubated for 60 mins by LC-MS/MS analysis; type: ADME, tissue-based; details: hepatocytes, 1 h
[8] = Volume of distribution at steady state in Wistar Han rat at 1 mg/kg, iv measured upto 7 hrs by LC-MS/MS analysis; type: ADME, organism-based; details: in vivo, read-out: Vdss
How it was run: (§1)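 Surgically cannulated male Wistar Han rats (femoral vein dosing, jugular vein sampling), given 1 h iv infusion at target 1 mg/kg, 0.2 mg/mL in DMSO/10% (w/v) Kleptose HPB in saline (2:98 v/v); n = 1. Serial 25 μL blood samples predose to 7 h; parent compound by LC-MS/MS (LLQ 1−2 ng/mL); non-compartmental analysis of blood concentration−time profiles.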

[9] = molecular target: T1, Bromodomain-containing protein 2; test: Inhibition of 6His-Thr-BRD2 (1 to 473 residues) BD1 domain (unknown origin) incubated for 30 mins by TR-FRET assay
Albumin = Albumin (Homo sapiens, UniProt P02768); test: Binding affinity to human serum albumin; type: ADME; details: isolated protein
How it was run: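 Chromatographic binding on chemically bonded HSA column (50 × 3 mm), 1.8 mL/min; mobile phase 50 mM ammonium acetate pH 7.4 with 2-propanol gradient (0−30% over 3 min, hold to 6 min, back to 0%); gradient retention time recorded.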

[10] = molecular target: Bromodomain-containing protein 4 (Homo sapiens, UniProt O60885, Y97A); test: Inhibition of 6His-Thr-BRD4 (1 to 477 residues) BD1 Y97A mutant (unknown origin) incubated for 30 mins by TR-FRET assay
[11] = Half life in Wistar Han rat at 1 mg/kg, iv measured upto 7 hrs by LC-MS/MS analysis; type: ADME, organism-based; details: in vivo; how it was run: as §1
[12] = Clearance in Wistar Han rat at 1 mg/kg, iv measured upto 7 hrs by LC-MS/MS analysis; type: ADME, organism-based; details: in vivo; how it was run: as §1
[13] = Dose normalized AUC in Wistar Han rat at 3 mg/kg, po measured upto 24 hrs by LC-MS/MS analysis; type: ADME, organism-based; details: in vivo
How it was run: (§2)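 Three naive male Wistar Han rats dosed by oral gavage at target 3 mg/kg, suspended in 1% (w/v) methylcellulose aq at 0.6 mg/mL. Serial 25 μL blood samples via tail vein up to 24 h; parent compound by LC-MS/MS (LLQ 1 ng/mL) against standards in control blood; non-compartmental PK analysis.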

[14] = AUC in Wistar Han rat at 1 mg/kg, iv measured upto 7 hrs by LC-MS/MS analysis; type: ADME, organism-based; design: route intravenous, dose 1 mg/kg, time <=7; details: in vivo; how it was run: as §1
[15] = Oral bioavailability in Wistar Han rat at 3 mg/kg measured upto 24 hrs by LC-MS/MS analysis; type: ADME, organism-based; details: in vivo; how it was run: as §2
[16] = Permeability of compound; type: ADME; details: not told; read-out: permeability
[17] = molecular target: T3, Bromodomain testis-specific protein; test: Inhibition of 6His-FLAG-Tev-BRDT (1 to 397 residues) BD1 domain (unknown origin) incubated for 30 mins by TR-FRET assay
Homo sapiens = species on record: Homo sapiens; test: Selectivity index, ratio of pIC50 of BRD4 BD1 (unknown origin) to pIC50 of BRD4 BD2 (unknown origin)
[18] = molecular target: Voltage-gated inwardly rectifying potassium channel KCNH2 (Homo sapiens, UniProt Q12809); test: Inhibition of human ERG
[19] = molecular target: Bromodomain-containing protein 4 (Homo sapiens, UniProt O60885, Y390A); test: Inhibition of 6His-Thr-BRD4 (1 to 477 residues) BD2 domain Y390A mutant (unknown origin) incubated for 30 mins by TR-FRET assay
[20] = molecular target: T2, Bromodomain-containing protein 3; test: Inhibition of 6His-Thr-BRD3 (1 to 435 residues) BD2 domain Y348A or Y73A mutant (unknown origin) incubated for 30 mins by TR-FRET assay
Target sequence in this assay (Q15059 2-726 limits assumed): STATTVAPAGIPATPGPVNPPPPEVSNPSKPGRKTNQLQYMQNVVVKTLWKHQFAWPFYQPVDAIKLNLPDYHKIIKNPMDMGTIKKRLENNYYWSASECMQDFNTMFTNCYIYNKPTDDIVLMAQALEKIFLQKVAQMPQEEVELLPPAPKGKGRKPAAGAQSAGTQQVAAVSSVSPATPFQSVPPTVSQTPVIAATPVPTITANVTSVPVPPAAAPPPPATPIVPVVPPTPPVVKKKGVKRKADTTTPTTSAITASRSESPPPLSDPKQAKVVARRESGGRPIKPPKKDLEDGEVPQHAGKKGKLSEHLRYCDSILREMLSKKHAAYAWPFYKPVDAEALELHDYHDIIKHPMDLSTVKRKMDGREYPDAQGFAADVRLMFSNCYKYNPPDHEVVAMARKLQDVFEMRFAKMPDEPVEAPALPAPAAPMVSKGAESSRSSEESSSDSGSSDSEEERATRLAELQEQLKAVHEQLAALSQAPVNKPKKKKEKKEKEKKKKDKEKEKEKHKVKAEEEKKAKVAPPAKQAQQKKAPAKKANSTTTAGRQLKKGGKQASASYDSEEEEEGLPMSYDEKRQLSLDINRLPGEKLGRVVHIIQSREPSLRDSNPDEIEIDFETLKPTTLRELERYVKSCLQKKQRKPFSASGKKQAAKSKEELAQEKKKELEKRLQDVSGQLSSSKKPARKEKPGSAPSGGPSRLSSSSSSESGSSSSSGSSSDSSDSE

[21] = Inhibition of LPS-induced MCP1 production in PBMC (unknown origin); type: functional, tissue-based
[22] = Solubility of the compound in pH 6.5 FaSSIF at 1 mg measured after 4 hrs by HPLC analysis; type: physicochemical
[23] = Fraction unbound in Wistar Han rat at 1 mg/kg, iv measured upto 4 hrs by LC-MS/MS analysis; type: ADME, organism-based
How it was run: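 Control Wistar Han rat blood dialyzed against PBS by rapid equilibrium dialysis, 4 h at 37 °C, compound at 200 and 1000 ng/mL; matrix-matched aliquots analysed by LC-MS/MS; unbound fraction from buffer/blood peak area ratios, mean of the two concentrations.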

T1 sequence (P25440 whole entry, the tested form may be a part): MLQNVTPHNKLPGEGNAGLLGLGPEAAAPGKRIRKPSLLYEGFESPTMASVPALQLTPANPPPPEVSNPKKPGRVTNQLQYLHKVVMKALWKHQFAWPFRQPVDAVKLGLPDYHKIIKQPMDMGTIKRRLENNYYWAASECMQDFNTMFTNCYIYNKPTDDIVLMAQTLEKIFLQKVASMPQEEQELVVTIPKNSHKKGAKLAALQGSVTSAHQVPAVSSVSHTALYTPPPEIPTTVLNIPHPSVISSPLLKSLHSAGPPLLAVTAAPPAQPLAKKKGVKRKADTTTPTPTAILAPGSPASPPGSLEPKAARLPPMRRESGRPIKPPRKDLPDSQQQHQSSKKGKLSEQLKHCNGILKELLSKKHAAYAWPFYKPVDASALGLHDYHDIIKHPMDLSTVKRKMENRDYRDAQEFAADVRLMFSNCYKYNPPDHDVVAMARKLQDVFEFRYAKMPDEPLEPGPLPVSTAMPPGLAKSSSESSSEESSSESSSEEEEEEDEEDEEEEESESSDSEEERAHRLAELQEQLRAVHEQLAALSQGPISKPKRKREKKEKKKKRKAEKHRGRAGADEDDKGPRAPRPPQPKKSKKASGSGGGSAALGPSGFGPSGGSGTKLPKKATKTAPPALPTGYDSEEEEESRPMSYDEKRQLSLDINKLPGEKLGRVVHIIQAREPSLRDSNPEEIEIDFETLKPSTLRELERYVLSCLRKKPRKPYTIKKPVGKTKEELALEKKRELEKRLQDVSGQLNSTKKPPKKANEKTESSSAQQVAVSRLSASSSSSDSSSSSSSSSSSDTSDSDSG
Sequence of Voltage-gated inwardly rectifying potassium channel KCNH2 (Q12809 whole entry, the tested form may be a part): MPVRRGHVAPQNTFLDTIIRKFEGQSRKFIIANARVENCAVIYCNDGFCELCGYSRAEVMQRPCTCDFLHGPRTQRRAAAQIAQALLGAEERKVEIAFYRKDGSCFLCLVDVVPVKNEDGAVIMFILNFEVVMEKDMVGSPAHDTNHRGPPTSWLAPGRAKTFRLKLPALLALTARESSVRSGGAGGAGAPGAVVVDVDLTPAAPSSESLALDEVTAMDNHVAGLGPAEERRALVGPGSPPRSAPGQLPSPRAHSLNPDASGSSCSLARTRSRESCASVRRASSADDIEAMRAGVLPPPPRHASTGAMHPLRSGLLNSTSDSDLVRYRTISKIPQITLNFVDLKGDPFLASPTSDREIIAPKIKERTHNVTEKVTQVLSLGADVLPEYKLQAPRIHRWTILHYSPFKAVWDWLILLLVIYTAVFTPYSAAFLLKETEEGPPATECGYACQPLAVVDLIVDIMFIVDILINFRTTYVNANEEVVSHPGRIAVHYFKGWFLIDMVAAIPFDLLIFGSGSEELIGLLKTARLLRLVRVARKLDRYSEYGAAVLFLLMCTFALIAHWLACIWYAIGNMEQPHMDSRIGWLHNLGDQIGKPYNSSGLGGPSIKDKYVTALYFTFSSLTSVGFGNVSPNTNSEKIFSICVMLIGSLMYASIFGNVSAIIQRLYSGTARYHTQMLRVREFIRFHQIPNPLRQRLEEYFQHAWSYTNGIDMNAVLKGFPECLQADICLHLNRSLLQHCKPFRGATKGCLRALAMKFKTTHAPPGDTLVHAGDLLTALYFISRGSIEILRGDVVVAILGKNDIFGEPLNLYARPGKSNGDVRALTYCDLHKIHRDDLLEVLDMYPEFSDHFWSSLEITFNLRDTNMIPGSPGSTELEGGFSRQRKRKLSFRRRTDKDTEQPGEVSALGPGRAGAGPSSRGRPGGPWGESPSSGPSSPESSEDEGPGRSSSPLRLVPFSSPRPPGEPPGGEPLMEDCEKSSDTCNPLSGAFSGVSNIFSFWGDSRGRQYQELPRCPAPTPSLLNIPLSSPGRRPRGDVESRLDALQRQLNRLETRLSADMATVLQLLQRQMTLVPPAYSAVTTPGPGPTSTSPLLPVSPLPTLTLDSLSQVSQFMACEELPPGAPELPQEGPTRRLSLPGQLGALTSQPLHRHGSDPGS
Sequence of Albumin (P02768 whole entry): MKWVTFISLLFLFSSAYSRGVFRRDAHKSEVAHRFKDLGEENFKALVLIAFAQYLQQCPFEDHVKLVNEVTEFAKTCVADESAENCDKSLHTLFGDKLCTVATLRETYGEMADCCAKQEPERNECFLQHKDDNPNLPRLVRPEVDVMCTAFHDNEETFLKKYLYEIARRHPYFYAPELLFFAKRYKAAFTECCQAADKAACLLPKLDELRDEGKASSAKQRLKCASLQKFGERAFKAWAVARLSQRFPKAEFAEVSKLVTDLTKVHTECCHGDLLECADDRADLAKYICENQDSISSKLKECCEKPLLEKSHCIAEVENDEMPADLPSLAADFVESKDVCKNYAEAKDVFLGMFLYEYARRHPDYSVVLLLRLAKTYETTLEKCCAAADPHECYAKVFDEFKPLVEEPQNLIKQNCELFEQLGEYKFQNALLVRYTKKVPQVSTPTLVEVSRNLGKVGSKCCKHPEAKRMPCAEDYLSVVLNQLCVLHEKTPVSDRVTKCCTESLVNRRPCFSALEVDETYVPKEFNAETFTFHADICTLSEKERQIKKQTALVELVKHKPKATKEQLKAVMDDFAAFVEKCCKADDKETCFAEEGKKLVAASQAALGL

## CCNC(=O)c1cc(Cc2cccc3[nH]ccc23)nc(-c2cn(C)nn2)c1
[1]
  pIC50: 7.3
[2]
  solubility kinetic: ≥ 148 µg/mL
[3]
  IC50: 31600 nM
Blood
  IC50: 398 nM
[4]
  CLH: < 0.45 mL/min/g
[5]
  CL free: 205 mL/min/kg
[6]
  pIC50: 7.3
[7]
  CLH: 1.98 mL/min/g
[8]
  Vd: 1.1 L/kg
[9]
  IC50: 25100 nM
Albumin
  Activity: 90%
[10]
  IC50: 10000 nM
[11]
  half-life: 0.87 h
[12]
  clearance: 21 mL/min/kg
[13]
  AUC/dose: 15 kg·min/L
[14]
  AUC at 7 h: 778 ng·h/mL
[15]
  bioavailability: 31%
[16]
  Papp: 30 ×10⁻⁶ cm/s
[17]
  IC50: 25100 nM
Homo sapiens
  Ratio pIC50: 315
[18]
  IC50: 31600 nM
[19]
  IC50: 31.6 nM
[20]
  pIC50: 7.5
[21]
  IC50: 25.1 nM

## CC(=O)Nc1c(F)cc(C(=O)N[C@H]2CC[C@H](O)CC2)cc1O[C@@H](C)c1ccccc1 [GSK046]
[22]
  solubility at 4 h: 996 µg/mL (≈ 2400 µM)
[16]
  Papp: 1.7 ×10⁻⁶ cm/s

## C[C@H](Oc1ccc(C(=O)NC2CC2)cc1-c1cn(C)nn1)c1ccccn1
[23]
  fraction unbound at 4 h: 0.76
[1]
  pIC50: 6.6
[2]
  solubility kinetic: 145 µg/mL (≈ 399 µM)
[3]
  IC50: 12600 nM
Blood
  IC50: 398 nM
[4]
  CLH: < 0.45 mL/min/g
[5]
  CL free: 19 mL/min/kg
[7]
  CLH: < 0.8 mL/min/g
[8]
  Vd: 1.8 L/kg
[9]
  IC50: 39800 nM
Albumin
  Activity: 84%
[10]
  IC50: 5010 nM
[11]
  half-life: 1.65 h
[12]
  clearance: 14 mL/min/kg
[13]
  AUC/dose: 23 kg·min/L
[14]
  AUC at 7 h: 1180 ng·h/mL
[15]
  bioavailability: 32%
[16]
  Papp: 15 ×10⁻⁶ cm/s
Homo sapiens
  Ratio pIC50: 100
[18]
  IC50: 39800 nM
[19]
  IC50: 50.1 nM
[20]
  pIC50: 7.1
[21]
  IC50: 15.8 nM

## CCNC(=O)c1ccc(OCc2ccccc2)c(-c2cn(C)nn2)c1
[2]
  solubility kinetic: 46 µg/mL (≈ 137 µM)
[10]
  IC50: 12600 nM
[16]
  Papp: 4.6 ×10⁻⁶ cm/s
Homo sapiens
  Ratio pIC50: 100
[19]
  IC50: 126 nM

## CCNC(=O)c1ccc(OCc2ccc(OC)cc2)c(-c2cn(C)nn2)c1
[2]
  solubility kinetic: ≥ 142 µg/mL
[10]
  IC50: 20000 nM
[16]
  Papp: 39 ×10⁻⁶ cm/s
Homo sapiens
  Ratio pIC50: 65
[19]
  IC50: 316 nM

## CCNC(=O)c1ccc(O[C@@H](C)c2ccccc2)c(-c2cn(C)nn2)c1
[2]
  solubility kinetic: 105 µg/mL (≈ 300 µM)
[10]
  IC50: 3980 nM
[16]
  Papp: 42 ×10⁻⁶ cm/s
Homo sapiens
  Ratio pIC50: 100
[19]
  IC50: 39.8 nM

## C[C@H](Oc1ccc(C(=O)NCC[C@@H]2CNCCO2)cc1-c1cn(C)nn1)c1ccccn1
[2]
  solubility kinetic: ≥ 177 µg/mL
[10]
  IC50: 6310 nM
[16]
  Papp: < 0.3 ×10⁻⁶ cm/s
Homo sapiens
  Ratio pIC50: 250
[19]
  IC50: 25.1 nM

## CCNC(=O)c1cc(Cc2ccc(F)cc2)nc(-c2cn(C)nn2)c1
[2]
  solubility kinetic: 75 µg/mL (≈ 221 µM)
[10]
  IC50: 20000 nM
[16]
  Papp: 33 ×10⁻⁶ cm/s
Homo sapiens
  Ratio pIC50: 80
[19]
  IC50: 251 nM

## CCNC(=O)c1cc(Cc2ccc(OC)cc2)nc(-c2cn(C)nn2)c1
[2]
  solubility kinetic: 53 µg/mL (≈ 151 µM)
[10]
  IC50: > 50100 nM
[16]
  Papp: 32 ×10⁻⁶ cm/s
Homo sapiens
  Ratio pIC50: > 65
[19]
  IC50: 794 nM

## CCNC(=O)c1cc(Cc2ccccc2)nc(C(=O)NC)c1
[2]
  solubility kinetic: ≥ 102 µg/mL
[22]
  solubility at 4 h: 310 µg/mL (≈ 1040 µM)
[16]
  Papp: 39 ×10⁻⁶ cm/s

## CCNC(=O)c1cc(Cc2ccccc2F)nc(-c2cn(C)nn2)c1
[2]
  solubility kinetic: 66 µg/mL (≈ 194 µM)
[10]
  IC50: 20000 nM
[16]
  Papp: 30 ×10⁻⁶ cm/s
Homo sapiens
  Ratio pIC50: 100
[19]
  IC50: 200 nM

## C[C@H](Oc1ccc(C(=O)NCC2CCOCC2)cc1-c1cn(C)nn1)c1ccccn1
[2]
  solubility kinetic: ≥ 192 µg/mL
[10]
  IC50: 31600 nM
[16]
  Papp: 5.5 ×10⁻⁶ cm/s
Homo sapiens
  Ratio pIC50: 65
[19]
  IC50: 501 nM

## CCNC(=O)c1ccc(OCc2cccc(OC)c2)c(-c2cn(C)nn2)c1
[2]
  solubility kinetic: ≥ 139 µg/mL
[10]
  IC50: 20000 nM
[16]
  Papp: 42 ×10⁻⁶ cm/s
Homo sapiens
  Ratio pIC50: 80
[19]
  IC50: 251 nM

## C[C@H](Oc1ccc(C(N)=O)cc1-c1cn(C)nn1)c1ccccn1
[2]
  solubility kinetic: 131 µg/mL (≈ 405 µM)
[10]
  IC50: 6310 nM
[16]
  Papp: 4.7 ×10⁻⁶ cm/s
Homo sapiens
  Ratio pIC50: 25
[19]
  IC50: 251 nM

## C[C@H](Oc1ccc(C(=O)N[C@H]2[C@@H]3COC[C@@H]32)cc1-c1cn(C)nn1)c1ccccn1
[2]
  solubility kinetic: ≥ 169 µg/mL
[10]
  IC50: 1580 nM
[16]
  Papp: 4.2 ×10⁻⁶ cm/s
Homo sapiens
  Ratio pIC50: 65
[19]
  IC50: 25.1 nM

## Cn1cc(-c2cc(C(=O)NCC[C@]3(F)CCCNC3)cc(Cc3ccccc3)n2)nn1
[2]
  solubility kinetic: ≥ 181 µg/mL
[10]
  IC50: 6310 nM
[16]
  Papp: 1.9 ×10⁻⁶ cm/s
Homo sapiens
  Ratio pIC50: 250
[19]
  IC50: 25.1 nM

## Cn1cc(-c2cc(C(=O)NCC[C@@H]3CNCCO3)cc(Cc3ccccc3)n2)nn1
[2]
  solubility kinetic: ≥ 138 µg/mL
[10]
  IC50: 12600 nM
[16]
  Papp: 1.8 ×10⁻⁶ cm/s
Homo sapiens
  Ratio pIC50: 400
[19]
  IC50: 31.6 nM

## C[C@H](Oc1ccc(C(=O)NCC[C@H]2CNCCO2)cc1-c1cn(C)nn1)c1ccccn1
[2]
  solubility kinetic: ≥ 182 µg/mL
[10]
  IC50: 7940 nM
[16]
  Papp: < 0.3 ×10⁻⁶ cm/s
Homo sapiens
  Ratio pIC50: 125
[19]
  IC50: 63.1 nM

## CCNC(=O)c1ccc(OCc2cccnc2)c(-c2cn(C)nn2)c1
[2]
  solubility kinetic: 103 µg/mL (≈ 305 µM)
[10]
  IC50: > 50100 nM
[16]
  Papp: 18 ×10⁻⁶ cm/s
Homo sapiens
  Ratio pIC50: > 50
[19]
  IC50: 1000 nM

## CCNC(=O)c1ccc(O[C@H](C)c2ccccc2)c(-c2cn(C)nn2)c1
[2]
  solubility kinetic: 119 µg/mL (≈ 340 µM)
[10]
  IC50: 39800 nM
[16]
  Papp: 42 ×10⁻⁶ cm/s
Homo sapiens
  Ratio pIC50: 25
[19]
  IC50: 1580 nM
